From ChEMBL document CHEMBL1147917, “Synthesis and crystallographic analysis of benzophenone derivatives--the potential anti-inflammatory agents” (Bioorg Med Chem, 2007)
Activity calls are given as the source filed them. The calls are words filed in the database; no cut-off is given here.

Assays:
Rattus norvegicus [1] = assay: Antiinflammatory activity against carrageenan-induced paw edema in Albino rat assessed as oedema inhibition relative to control at 40 mg/kg, po; assay type: functional
In short: (§1)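 Rats given test compound orally; 30 min later, 0.2 mL of 1% carrageenan in 0.9% NaCl injected subcutaneously into plantar aponeurosis of the hind paw. Paw volume measured by water plethysmometer before and at 3 h. Mean paw-volume increase compared with a carrageenan-only control group of five rats. % inhibition = (1 − Gt/Gc) × 100. Values are means of three determinations.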

Rattus norvegicus [2] = assay: Toxicity in rat assessed as incidence of hyperaemia at 100 mg/kg, po; assay type: organism-based; set-up: dose 100 mg/kg, route oral; details: in vivo
In short: (§2)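 Groups of 10 rats (200–230 g), fasted 24 h, dosed orally; controls untreated. Sacrificed 5 h after dosing. Stomach and small intestine examined under microscope for hyperaemia, epithelial shedding, petechiae, frank haemorrhage, erosion or discrete ulceration with or without perforation. Result expressed as percentage of animals affected.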

Rattus norvegicus [3] = assay: Antiinflammatory activity against carrageenan-induced paw edema in po dosed Albino rat assessed as oedema inhibition; assay type: functional
Rattus norvegicus [4] = assay: Toxicity in rat assessed as incidence of ulcer at 100 mg/kg, po; assay type: organism-based; set-up: dose 100 mg/kg, route oral; details: in vivo; in short: as §2
Rattus norvegicus [5] = assay: Toxicity in rat assessed as incidence of ulcer at 200 mg/kg, po; assay type: organism-based; set-up: dose 200 mg/kg, route oral; details: in vivo; in short: as §2
Oryctolagus cuniculus = species: Oryctolagus cuniculus; assay: Inhibition of rabbit microsomal COX at 10 uM
In short: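 COX source: microsomal pellet from minced, homogenized rabbit distal colon mucosa in 0.1 M Tris, pH 8.0, used immediately. Microsomes preincubated with test agent 10 min at 37 °C in Tris-HCl pH 8.0 with 2 mM glutathione, 5 mM L-tryptophan and 1 µM haematin. Then 20 µM arachidonic acid plus [1-14C] tracer added for 5 min at 37 °C. PGE2 separated by isocratic HPLC; co-eluting radioactivity counted by scintillation. % inhibition calculated versus paired controls.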

Rattus norvegicus [6] = assay: Toxicity in rat assessed as incidence of hyperaemia at 400 mg/kg, po; assay type: organism-based; set-up: dose 400 mg/kg, route oral; details: in vivo; in short: as §2
Rattus norvegicus [7] = assay: Toxicity in rat assessed as incidence of hyperaemia at 200 mg/kg, po; assay type: organism-based; set-up: dose 200 mg/kg, route oral; details: in vivo; in short: as §2
Rattus norvegicus [8] = assay: Antiinflammatory activity against carrageenan-induced paw edema in Albino rat assessed as oedema inhibition relative to control at 80 mg/kg, po; assay type: functional; in short: as §1
[9] = Toxicity in ip dosed Albino mouse; assay type: organism-based; details: in vivo, read-out: ALD50
In short: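 Albino mice, 25–30 g, groups of 10, given test compounds intraperitoneally at different dose levels. Mortality per group recorded 24 h after dosing. Approximate 50% lethal dose (ALD50) calculated from mortality data by the Smith method.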

Rattus norvegicus [10] = assay: Antiinflammatory activity against carrageenan-induced paw edema in Albino rat assessed as oedema inhibition relative to control at 20 mg/kg, po; assay type: functional; in short: as §1
Rattus norvegicus [11] = assay: Toxicity in rat assessed as incidence of ulcer at 400 mg/kg, po; assay type: organism-based; set-up: dose 400 mg/kg, route oral; details: in vivo; in short: as §2

Compound	inhibition in vivo at 40 mg/kg (Rattus norvegicus [1])	Activity (Rattus norvegicus [2])	ED50 (Rattus norvegicus [3])	Activity (Rattus norvegicus [4])	Activity (Rattus norvegicus [5])	inhibition (Oryctolagus cuniculus)	Activity (Rattus norvegicus [6])	Activity (Rattus norvegicus [7])	inhibition in vivo at 80 mg/kg (Rattus norvegicus [8])	LD50 [9]	inhibition in vivo at 20 mg/kg (Rattus norvegicus [10])	Activity (Rattus norvegicus [11])	Activity (Oryctolagus cuniculus)
Cc1ccc(C(=O)Oc2ccc(C)cc2C(=O)c2ccc(C)cc2)cc1	30.5%	40%	76.2 mg/kg	10%	15%	65%	80%	60%	60.1%	> 1000 mg/kg	20.6%	20%	
Cc1ccc(C(=O)c2cc(F)ccc2OC(=O)c2ccc(Cl)cc2)cc1	44.6%	50%	76.2 mg/kg	15%	20%	70%	90%	70%	64.1%	> 1000 mg/kg	16.6%	25%	
O=C(Oc1ccc(Cl)cc1C(=O)c1ccc(Cl)cc1)c1ccc(Cl)cc1	48.5%	60%	65.5 mg/kg	5%	10%	60%	100%	80%	60.1%	> 1000 mg/kg	35.5%	15%	
Cc1ccc(C(=O)Oc2ccc(F)cc2C(=O)c2ccc(C)cc2)cc1	35.5%	30%	70.1 mg/kg	20%	25%	30%	90%	55%	50.5%	> 1000 mg/kg	20.5%	45%	
O=C(Oc1ccc(Cl)cc1C(=O)c1cccc(Cl)c1Cl)c1ccccc1	29.8%	70%	63.6 mg/kg	10%	20%	40%	100%	90%	63.8%	> 1000 mg/kg	21.1%	40%	
Cc1ccc(OC(=O)c2ccccc2)c(C(=O)c2cccc(F)c2)c1	30.2%	25%	75.5 mg/kg	50%	65%		50%	40%	40.5%	> 1000 mg/kg	18.5%	75%	inactive
Cc1ccc(OC(=O)c2ccccc2)c(C(=O)c2ccccc2)c1	29.9%	40%	78.6 mg/kg	10%	20%	20%	100%	60%	56.4%	> 1000 mg/kg	15.1%	40%	
Cc1ccc(OC(=O)c2cccc(Cl)c2)c(C(=O)c2cccc(Cl)c2)c1	29.9%	25%	55.7 mg/kg	50%	65%		50%	40%	56.4%	> 1000 mg/kg	15.1%	75%	inactive
Cc1ccc(C(=O)Oc2ccc(Cl)cc2C(=O)c2ccc(Cl)cc2)cc1	30.4%	50%	60.5 mg/kg	10%	15%	85%	100%	70%	77.1%	> 1000 mg/kg	29.2%	20%	
O=C(Oc1ccc(Br)cc1C(=O)c1ccc(Cl)cc1)c1ccc(Cl)cc1	46.5%	50%	61.5 mg/kg	5%	10%	87%	100%	70%	77.1%	> 1000 mg/kg	23.4%	25%	
Cc1ccc(OC(=O)c2ccccc2C)c(C(=O)c2ccccc2C)c1	33.9%	50%	78.9 mg/kg	20%	30%	70%	90%	70%	64.8%	> 1000 mg/kg	17.5%	40%	
CC(=O)Oc1ccccc1C(=O)O [ASPIRIN]	30.5%	25%	95.5 mg/kg	75%	90%	95%	85%	55%	55.1%		29.5%	85%	
Cc1ccc(C(=O)c2cc(C)ccc2OC(=O)c2ccc(Cl)cc2)cc1	46.5%	25%	57.3 mg/kg	15%	25%		75%	50%	85.5%	> 1000 mg/kg	31.4%	18%	inactive
Cc1ccc(C(=O)Oc2ccc(C)cc2C(=O)c2ccccc2)cc1	29.4%	20%	75.5 mg/kg	45%	55%		55%	35%	46.5%	> 1000 mg/kg	15.5%	80%	inactive
CCCCC1C(=O)N(c2ccccc2)N(c2ccccc2)C1=O [PHENYLBUTAZONE]	33%	25%		35%	65%	85%	80%	50%	55.1%		30.1%	90%	
Cc1ccc(OC(=O)c2ccccc2)c(C(=O)c2ccc(Cl)cc2)c1	24.2%	20%	77.9 mg/kg	40%	50%		60%	40%	47.5%	> 1000 mg/kg	14.7%	80%	inactive
